# Measurements: ChEMBL document CHEMBL1268916, “Second generation 2-pyridyl biphenyl amide inhibitors of the hedgehog pathway” (Bioorg Med Chem Lett, 2010)
# Target: Cytochrome P450 2C9 (Homo sapiens, UniProt P11712)
# Experiment: Inhibition of CYP2C9
# Format: ADME
# Conditions: not given
# Sequence of Cytochrome P450 2C9 (P11712 whole entry): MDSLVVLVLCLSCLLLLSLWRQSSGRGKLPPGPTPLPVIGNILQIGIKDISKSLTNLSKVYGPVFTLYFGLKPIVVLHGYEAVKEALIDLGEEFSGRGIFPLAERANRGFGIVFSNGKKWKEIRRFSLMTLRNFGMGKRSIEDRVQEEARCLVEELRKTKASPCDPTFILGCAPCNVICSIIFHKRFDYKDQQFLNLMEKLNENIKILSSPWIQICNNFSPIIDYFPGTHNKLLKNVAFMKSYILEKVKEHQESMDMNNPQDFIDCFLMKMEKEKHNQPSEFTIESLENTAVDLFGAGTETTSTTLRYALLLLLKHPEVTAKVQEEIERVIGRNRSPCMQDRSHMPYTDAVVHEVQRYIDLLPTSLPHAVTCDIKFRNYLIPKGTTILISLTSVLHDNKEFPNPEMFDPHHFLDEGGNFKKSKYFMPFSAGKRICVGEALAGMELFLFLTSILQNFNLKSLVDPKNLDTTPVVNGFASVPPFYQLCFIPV
row,SMILES,IC50 [nM]
1,CCN1CCN(c2ccc(C(=O)Nc3ccc(Cl)c(-c4ccccn4)c3)c(C)n2)CC1,> 20000
2,Cc1nc(NCC(C)C)ccc1C(=O)Nc1ccc(Cl)c(-c2ccccn2)c1,500
3,O=C(Nc1ccc(Cl)c(-c2ccccn2)c1)c1ccc(C(=O)N2CCS(=O)(=O)CC2)cc1Cl,9000

# Next, values leading:
row,IC50 [nM],SMILES
1,> 20000,Cc1nc(NCCO)ccc1C(=O)Nc1ccc(Cl)c(-c2ccccn2)c1
2,> 20000,NS(=O)(=O)c1ccc(C(=O)Nc2ccc(Cl)c(-c3ccccn3)c2)c(Cl)c1
3,8000,CS(=O)(=O)Nc1ccc(C(=O)Nc2ccc(Cl)c(-c3ccccn3)c2)c(Cl)c1
4,1200,O=C(NCc1ccccc1)c1ccc(C(=O)Nc2ccc(Cl)c(-c3ccccn3)c2)c(Cl)c1

# Target: Cytochrome P450 3A4 (Homo sapiens, UniProt P08684)
# Experiment: Inhibition of CYP3A4
# Format: ADME
# Conditions: not given
# Sequence of Cytochrome P450 3A4 (P08684 whole entry): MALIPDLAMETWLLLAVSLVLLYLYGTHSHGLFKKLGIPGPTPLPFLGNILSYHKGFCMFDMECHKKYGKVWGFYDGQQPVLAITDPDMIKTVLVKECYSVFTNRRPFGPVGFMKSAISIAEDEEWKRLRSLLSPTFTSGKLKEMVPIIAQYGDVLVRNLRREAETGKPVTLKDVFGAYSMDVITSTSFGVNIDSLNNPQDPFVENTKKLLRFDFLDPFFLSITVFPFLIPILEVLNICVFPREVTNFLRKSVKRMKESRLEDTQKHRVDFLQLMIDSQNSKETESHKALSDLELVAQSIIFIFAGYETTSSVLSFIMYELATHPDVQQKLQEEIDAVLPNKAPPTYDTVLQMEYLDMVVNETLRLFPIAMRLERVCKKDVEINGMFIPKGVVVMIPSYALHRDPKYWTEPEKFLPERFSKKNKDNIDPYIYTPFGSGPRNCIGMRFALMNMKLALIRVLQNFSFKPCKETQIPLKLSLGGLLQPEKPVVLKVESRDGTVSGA
row,SMILES,IC50 [nM]
1,CCN1CCN(c2ccc(C(=O)Nc3ccc(Cl)c(-c4ccccn4)c3)c(C)n2)CC1,> 20000
2,Cc1nc(NCC(C)C)ccc1C(=O)Nc1ccc(Cl)c(-c2ccccn2)c1,19000
3,O=C(Nc1ccc(Cl)c(-c2ccccn2)c1)c1ccc(C(=O)N2CCS(=O)(=O)CC2)cc1Cl,> 20000

# The remaining lines, values ahead:
row,IC50 [nM],SMILES
1,> 20000,Cc1nc(NCCO)ccc1C(=O)Nc1ccc(Cl)c(-c2ccccn2)c1
2,> 20000,NS(=O)(=O)c1ccc(C(=O)Nc2ccc(Cl)c(-c3ccccn3)c2)c(Cl)c1
3,> 20000,CS(=O)(=O)Nc1ccc(C(=O)Nc2ccc(Cl)c(-c3ccccn3)c2)c(Cl)c1
4,> 20000,O=C(NCc1ccccc1)c1ccc(C(=O)Nc2ccc(Cl)c(-c3ccccn3)c2)c(Cl)c1

# Test system: not listed separately
# Experiment: Thermodynamic solubility at pH 1.0
# Format: physicochemical
# Conditions: buffer
row,solubility thermodynamic [µg/mL],SMILES
1,4300,O=C(Nc1ccc(Cl)c(-c2ccccn2)c1)c1ccc(C(=O)N2CCS(=O)(=O)CC2)cc1Cl
2,910,CS(=O)(=O)Nc1ccc(C(=O)Nc2ccc(Cl)c(-c3ccccn3)c2)c(Cl)c1

# Test system: not listed separately
# Experiment: Inhibition of Hedgehog signaling in human HEPM cells assessed as reduction in receptor-mediated Gli1 mRNA expression by reporter gene assay
# Format: cell-based
# Conditions: not given
row,SMILES,IC50 [nM]
1,CCN1CCN(c2ccc(C(=O)Nc3ccc(Cl)c(-c4ccccn4)c3)c(C)n2)CC1,5
2,Cc1nc(NCC(C)C)ccc1C(=O)Nc1ccc(Cl)c(-c2ccccn2)c1,14
3,O=C(Nc1ccc(Cl)c(-c2ccccn2)c1)c1ccc(C(=O)N2CCS(=O)(=O)CC2)cc1Cl,5

# Further molecules by falling IC50, results first:
row,IC50 [nM],SMILES
1,23,Cc1nc(NCCO)ccc1C(=O)Nc1ccc(Cl)c(-c2ccccn2)c1
2,5,NS(=O)(=O)c1ccc(C(=O)Nc2ccc(Cl)c(-c3ccccn3)c2)c(Cl)c1
3,2,CS(=O)(=O)Nc1ccc(C(=O)Nc2ccc(Cl)c(-c3ccccn3)c2)c(Cl)c1
4,1,O=C(NCc1ccccc1)c1ccc(C(=O)Nc2ccc(Cl)c(-c3ccccn3)c2)c(Cl)c1

# Test system: Mus musculus
# Experiment: Inhibition of Hedgehog signaling in Calu-6 cells xenografted nude mouse PK/PD model assessed as reduction in Gli1 mRNA expression at 75 mg/kg, po bid for 5 doses measured 4 hrs post last dose relative to untreated control
# Conditions: Calu-6, po
row,SMILES,inhibition in vivo at 75 mg/kg [%]
1,CS(=O)(=O)Nc1ccc(C(=O)Nc2ccc(Cl)c(-c3ccccn3)c2)c(Cl)c1,25

# Test system: not listed separately
# Experiment: Thermodynamic solubility at pH 6.5
# Format: physicochemical
# Conditions: buffer
row,solubility thermodynamic [µg/mL],SMILES
1,60,O=C(Nc1ccc(Cl)c(-c2ccccn2)c1)c1ccc(C(=O)N2CCS(=O)(=O)CC2)cc1Cl
2,1,CS(=O)(=O)Nc1ccc(C(=O)Nc2ccc(Cl)c(-c3ccccn3)c2)c(Cl)c1

# Test system: not listed separately
# Experiment: Plasma concentration in Calu-6 cells xenografted nude mouse PK/PD model at 75 mg/kg, po bid for 5 days measured 4 hrs post last dose relative to untreated control
# Format: ADME, organism-based
# Set-up: dose 75 mg/kg, route oral
# Conditions: not given
# Procedure, shortened: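 Calu-6 tumor-bearing mice were dosed orally 75 mg/kg BID for five doses. Plasma was sampled 4 h after the last dose, at the same time as tumor harvest. Compound was given as free base or HCl salt, suspended in a methylcellulose/Tween or Labrafil-based vehicle.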
row,concentration at 4 h [nM],SMILES
1,2200,CS(=O)(=O)Nc1ccc(C(=O)Nc2ccc(Cl)c(-c3ccccn3)c2)c(Cl)c1

# Test system: not listed separately
# Experiment: Clearance in rat at 5 mg/kg, po or 1 mg/kg, iv
# Format: ADME, organism-based
# Conditions: in vivo
# Procedure, shortened: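 Male rats received the TFA salt as a solution. The IV dose was 1 mg/kg in 80% PEG or in 5% DMSO/5% cremophor. The oral dose was 5 mg/kg in 60–80% PEG.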
row,clearance [mL/min/kg],SMILES
1,35,O=C(Nc1ccc(Cl)c(-c2ccccn2)c1)c1ccc(C(=O)N2CCS(=O)(=O)CC2)cc1Cl
2,2.4,CS(=O)(=O)Nc1ccc(C(=O)Nc2ccc(Cl)c(-c3ccccn3)c2)c(Cl)c1

# Test system: not listed separately
# Experiment: Inhibition of Hedgehog signaling in mouse S12 cells assessed as reduction in receptor-mediated Gli1 mRNA expression by reporter gene assay
# Format: cell-based
# Conditions: not given
row,SMILES,IC50 [nM]
1,CCN1CCN(c2ccc(C(=O)Nc3ccc(Cl)c(-c4ccccn4)c3)c(C)n2)CC1,160
2,Cc1nc(NCC(C)C)ccc1C(=O)Nc1ccc(Cl)c(-c2ccccn2)c1,53
3,O=C(Nc1ccc(Cl)c(-c2ccccn2)c1)c1ccc(C(=O)N2CCS(=O)(=O)CC2)cc1Cl,33

# Further lines, results first:
row,IC50 [nM],SMILES
1,62,Cc1nc(NCCO)ccc1C(=O)Nc1ccc(Cl)c(-c2ccccn2)c1
2,35,NS(=O)(=O)c1ccc(C(=O)Nc2ccc(Cl)c(-c3ccccn3)c2)c(Cl)c1
3,17,CS(=O)(=O)Nc1ccc(C(=O)Nc2ccc(Cl)c(-c3ccccn3)c2)c(Cl)c1
4,7,O=C(NCc1ccccc1)c1ccc(C(=O)Nc2ccc(Cl)c(-c3ccccn3)c2)c(Cl)c1
